High-throughput results: PubChem, several laboratories
SKKanGAS inh: blocks kanamycin growth of S. pyogenes SKKanGAS strain. BacTiter-Glo, 6 h. inhibition, % at 7.5 µM. hit rate 1.3% among 300,000. AID 1662;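 active = mean replicate score, as percent of positive control median, at least 50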;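 note: strain carries kanamycin resistance gene driven by streptokinase promoter and grows in 40 µg/ml kanamycin; loss of luminescence reflects streptokinase promoter inhibition or plain growth inhibition; 0% = median of DMSO wells and 100% = positive control at its reference dose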
UPR XBP1 act: adaptive UPR (XBP1) activation; CHO-XBP1 luciferase reporter, IRE1-XBP1 UPR activation, luminescence; percent of tunicamycin response, DMSO as zero; activation, % at 20 µM; hit rate 0.33% among 330,000;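 active = versus positive control, 20 µM dose yields 30% or more activation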;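 note: 100% = tunicamycin at 10 µg/mL and 0% = DMSO only wells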
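Assay system: CHO-XBP1 luciferase reporter cells; Schedule: 6 h treatment, 37 °C; Detection: glow luminescence from Steady-Glo reagent; Benchmarks: high control tunicamycin 10 µg/mL final, low control DMSO vehicle only.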
CSC inhib: blocks cancer stem cells; cancer stem cell-like cells viability, luminescence; hit rate 1.1% among 300,000; inhibition, % at 7.5 µM; in the data active = inhibition above about 75%; tested in HMLE shEcad cells
Mdm2-MdmX inh: inhibitors of human Mdm2/MdmX interaction; inhibition, % at 8 µM; O15151+Q00987; hit rate 3% among 330,000; SaOS-2 split-luciferase Mdm2/MdmX complementation, luminescence; AID 485346;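 active = inhibition of at least 50% at 8 µM in the primary screen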
Target sequence (O15151 whole entry, looked up): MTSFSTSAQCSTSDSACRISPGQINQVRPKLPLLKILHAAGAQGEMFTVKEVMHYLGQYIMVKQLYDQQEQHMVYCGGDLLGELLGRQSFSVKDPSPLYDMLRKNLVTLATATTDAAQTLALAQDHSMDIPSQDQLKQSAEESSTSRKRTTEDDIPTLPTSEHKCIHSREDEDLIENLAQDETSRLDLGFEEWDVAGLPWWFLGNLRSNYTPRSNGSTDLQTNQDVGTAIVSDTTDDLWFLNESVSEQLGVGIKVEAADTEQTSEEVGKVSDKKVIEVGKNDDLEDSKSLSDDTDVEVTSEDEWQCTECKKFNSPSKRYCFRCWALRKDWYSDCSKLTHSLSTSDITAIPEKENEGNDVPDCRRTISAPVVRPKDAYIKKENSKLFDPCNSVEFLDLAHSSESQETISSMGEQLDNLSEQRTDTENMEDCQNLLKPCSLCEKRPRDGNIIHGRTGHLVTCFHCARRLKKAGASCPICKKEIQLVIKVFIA
Target sequence (Q00987 whole entry, looked up): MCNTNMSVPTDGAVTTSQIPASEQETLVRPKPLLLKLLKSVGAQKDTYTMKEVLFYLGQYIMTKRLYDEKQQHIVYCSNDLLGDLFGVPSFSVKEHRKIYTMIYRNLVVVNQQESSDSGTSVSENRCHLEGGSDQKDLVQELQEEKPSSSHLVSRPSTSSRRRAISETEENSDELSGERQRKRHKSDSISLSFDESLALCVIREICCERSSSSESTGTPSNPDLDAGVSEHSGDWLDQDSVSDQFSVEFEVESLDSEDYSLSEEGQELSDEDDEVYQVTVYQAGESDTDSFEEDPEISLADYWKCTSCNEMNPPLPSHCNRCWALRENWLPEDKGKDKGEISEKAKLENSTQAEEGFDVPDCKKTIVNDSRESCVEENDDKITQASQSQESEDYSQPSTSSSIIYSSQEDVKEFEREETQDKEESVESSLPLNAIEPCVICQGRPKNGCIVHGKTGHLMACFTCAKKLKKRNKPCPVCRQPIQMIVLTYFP
UPR CHOP act: activators of apoptotic arm of unfolded protein response (CHOP); CHO-CHOP luciferase reporter, UPR activation, luminescence; percent of tunicamycin response over DMSO baseline; activation, % at 10 µM; hit rate 0.34% among 330,000; AID 449763;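 active = at 10 µM dose, activation of 40% or more, normalized to positive control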;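 note: 100% = tunicamycin at 10 µg/mL and 0% = DMSO alone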
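Dosing – one dose, 10 µM in 0.5% DMSO · System – CHO-CHOP cells, stable luciferase reporter of PERK-eIF2a-CHOP signalling · Input – 500 cells/well · Control set – tunicamycin 10 µg/mL final as positive, DMSO-only wells as negative · Timing – 6 h compound treatment, 37 °C · Measure – % activation vs tunicamycin · Technique – luminescence read with Steady-Glo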
Beta apoptosis: beta cell apoptosis inhibition; INS-1E cytokine-induced death, ATP luminescence, 48 h; percent of positive-control rescue, neutral wells zero; protection from apoptosis, % (test concentration not listed); hit rate 0.8% among 300,000;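 active = Every replicate reaches about 75%, or at least half do and their mean reaches it too, limit read from the data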;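 note: 0% = cytokine-treated negative control wells and 100% = positive control rescue; higher means more ATP so stronger rescue from cytokine killing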
CHOP UPR conf: confirmation of apoptotic unfolded protein response (CHOP) activators. shares compounds with UPR CHOP act. hit rate 64% among 1,000. activation, % at 10 µM. CHO-CHOP cells, CHOP-luciferase reporter luminescence; percent of tunicamycin response, DMSO as zero; in the data active = activation above about 33%;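 note: 0% = DMSO wells and 100% = tunicamycin 10 µg/mL wells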
UPR XBP1 confirm: adaptive UPR (XBP1) activation, confirmed. activation, % at 20 µM. shares compounds with UPR XBP1 act. hit rate 63% among 1,000. CHO-XBP1 IRE1-XBP1 luciferase reporter, luminescence;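 active = reporter signal at least 30% of the positive control's activation in two or more of four replicate wells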;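 note: plate controls were DMSO negative control for no effect and tunicamycin 10 µg/mL positive control for full effect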
Mdm2 MdmX conf: human Mdm2/MdmX binding inhibition, confirmed | luminescent assay | shares compounds with Mdm2-MdmX inh | hit rate 55% among 10,000 | inhibition, % at 8 µM; in the data active = inhibition above about 40%
Full FLuc ctr: counter-screen for Mdm2/MdmX inhibitors: full-length luciferase; shares compounds with Mdm2-MdmX inh; SaOS-2 full-length luciferase counterscreen, luminescence; inhibition, % at 8 µM; hit rate 77% among 6,200; AID 504607;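 active = mean inhibition at 8 µM reaching about 37%, which flags the compound as non-specific, limit read from the data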;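 note: p53-null SaOS-2 cells with luciferase driven by a doxycycline-inducible promoter; compound on cells about two nights before reading with doxycycline added after day one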
Starred values were filed as active, the others as inactive; / = no result given. Sampled rows, rich in hits. Any-hit rate of the full collection: about 4.8%.

SMILES	SKKanGAS inh	UPR XBP1 act	CSC inhib	Mdm2-MdmX inh	UPR CHOP act	Beta apoptosis	CHOP UPR conf	others
Cc1nc2ccccc2c(=O)n1-c1ccc(Br)cn1	-3	-1	-15	18	0	-2	/
CC(C)N1CC=C(c2c[nH]c3ccccc23)CC1	1	48*	-8	15	-4	-7	/	UPR XBP1 confirm=0
CCCCn1c(NS(=O)(=O)c2ccccc2)c(C(=O)OCC)c2nc3ccccc3nc21	23	/	18	/	/	-3	/
CCn1c(=O)n(CC(=O)N2CCC3(CC2)OCCO3)c(=O)c2ccccc21	-9	-2	-12	14	-1	-9	/
CCCCn1c(N)c(C(=O)NCCN2CCOCC2)c2nc3ccccc3nc21	11	3	14	4	0	-2	/
C=CC[C@@H](CC/C=C/C=C/CC/C=C\[C@@H]1CSC([C@@H]2C[C@@H]2C)=N1)OC	/	12	/	56*	2	/	/	Mdm2 MdmX conf=49*;Full FLuc ctr=114*
CCOc1ccc(N2C(=O)/C(=C\c3cccs3)C(=O)NC2=S)cc1	-1	-7	8	-12	268*	/	63*
CCCC1C(C#N)=C(N)Oc2c1c(=O)oc1ccccc21 (stereo not given)	-3	-5	-4	19	1	-1	/
CCC(C)n1c(O)c(C=NCCc2ccccc2)c(=O)[nH]c1=S (stereo not given)	0	3	-4	-28	0	-6	/
NCC(O)c1cc(O)c(O)cc1F (stereo not given)	/	-2	-6	-17	-1	-3	/
N=Cc1c(O)n(-c2cccc(Cl)c2)c(=O)[nH]c1=O	6	-2	-13	20	40*	-9	-1
CCCCCc1nc2c(c(=O)c3ccccc3n2C)c(=O)n1C1CCCCCC1	94*	61*	149*	69*	12	111*	/	UPR XBP1 confirm=46*;Mdm2 MdmX conf=35
Cc1ccc(N2C(=O)NC(=O)/C(=C/C=C/c3ccco3)C2=O)cc1	5	-4	79*	54*	168*	9	119*	Mdm2 MdmX conf=32
C=C1C(=O)O[C@@H]2C[C@@H](C)[C@H]3C=CC(=O)[C@]3(O)C[C@@H]12	1	-4	3	58*	61*	2	24	Mdm2 MdmX conf=-8
CCOC(=O)c1ccccc1C(=O)OCC	17	1	-8	-9	-1	-11	/
OC1(c2cccnc2)CC2CCC(C1)N2Cc1nnnn1Cc1ccccc1 (stereo not given)	0	-2	-6	-23	4	-6	/
O=C1NC(=S)NC(=O)C1=Cc1ccc(Br)s1	-5	-5	19	18	72*	3	119*
CC1(C)CC(=O)C2=C(C1)NC(=O)C21C(C(=O)OC(C)(C)C)=C(N)Oc2ccc(Br)cc21 (stereo not given)	-12	1	/	15	1	0	/
Cc1ccc(N2C(=O)NC(=O)/C(=C/c3cnn(-c4ccc(C)cc4)c3)C2=O)cc1	-2	3	10	-1	87*	85*	93*
COC(=O)C1=C(c2cccc(C#N)c2)C[C@@H]2CC[C@H]1N2C(=O)NCc1cccc2ccccc12	/	-3	-7	28	1	-2	/
Cc1ccccc1-n1c(O)c(/C=C2/C(c3ccccc3)=Nc3ccccc32)c(=O)[nH]c1=O	0	14	67	57*	4	15	/	Mdm2 MdmX conf=63*;Full FLuc ctr=66*
CN1CCC(c2c[nH]c3ccccc23)C1 (stereo not given)	17	-2	1	-26	-1	-2	/
Cc1ccc(-c2cc(-c3ccc(C)cc3)[n+](-c3ccccc3)c(-c3ccc(C)cc3)c2)cc1	22	7	48	93*	55*	122*	69*	Mdm2 MdmX conf=94*;Full FLuc ctr=12
C=C(C)[C@@]12OC3(c4ccccc4)O[C@@H]1C1[C@@H]4O[C@]4(CO)[C@@H](O)[C@]4(O)C(=O)C(C)=C[C@H]4[C@@]1(O3)[C@H](C)[C@H]2OC(=O)/C=C/C=C/c1ccccc1 (stereo not given in full)	30	47*	6	77*	36	3	/	UPR XBP1 confirm=61*;Mdm2 MdmX conf=12
CCCCNS(=O)(=O)c1ccc(OCC(=O)N2CCN(Cc3ccc4c(c3)OCO4)CC2)cc1	-8	-7	12	16	-2	12	/
SMILES	SKKanGAS inh	UPR XBP1 act	CSC inhib	Mdm2-MdmX inh	UPR CHOP act	Beta apoptosis	CHOP UPR conf	others
C[C@]12CC[C@H]3[C@@H](CCC4=CC(=O)CC[C@@]43C)[C@@H]1CC[C@@H]2O	/	-1	/	10	0	/	/
OC(CNC1CCCCCCC1)c1ccccc1 (stereo not given)	3	1	26	-27	-3	-2	/
O=C1NC(=O)N(c2ccccc2)C(=O)/C1=C\C=C\c1ccccc1	3	-1	60	78*	175*	13	63*	Mdm2 MdmX conf=11
Cc1cccc(-n2c(/C=C/c3ccc([N+](=O)[O-])o3)nc3ccccc3c2=O)c1	20	12	89*	94*	43*	-13	37*	Mdm2 MdmX conf=57*;Full FLuc ctr=42*
CCc1ccc(N2C(=O)NC(=O)/C(=C\C=C\c3ccco3)C2=O)cc1	19	-4	116*	50	167*	9	229*
COC(=O)N(C)c1ccc(C(O)(C(=O)OC)C(F)(F)F)cc1 (stereo not given)	2	-2	-4	1	-1	-1	/
CCN(CC)c1ccc(N=Cc2c(O)n(-c3ccc(Cl)cc3)c(=O)[nH]c2=O)cc1	12	167*	33	12	31	-10	/	UPR XBP1 confirm=48*
CC(=O)OC1(c2ccccc2)CC(C(C)(C)C)CN(C(C)(C)C)C1 (stereo not given)	4	-1	-16	1	2	0	/
O=C(NCc1ccccc1)c1cccn(Cc2ccccc2)c1=O	-2	-3	13	0	-1	-7	/
O=c1c2ccccc2nc(/C=C/c2ccc([N+](=O)[O-])o2)n1-c1ccc(O)cc1	9	21	/	75*	94*	/	37*	Mdm2 MdmX conf=85*;Full FLuc ctr=23
CCCCCn1c(=O)c(C(=O)Nc2ccccn2)c(O)c2ccccc21	1	-2	20	54*	15	/	/	Mdm2 MdmX conf=19
O=C1NC(=O)N(Cc2ccccc2)C(=O)/C1=C\c1ccco1	-7	71*	8	9	2	-5	/	UPR XBP1 confirm=29*
O=c1c2ccccc2nc(/C=C/c2ccc(O)cc2)n1-c1ccccc1O	35	0	34	39	3	3	/
